The text below walks through data of ChEMBL document CHEMBL4402603, “Structure-Activity Relationship of SPOP Inhibitors against Kidney Cancer” (J Med Chem, 2020).

Each structure is given as a SMILES string. Calls of active or inactive are those of the source. No cut-off for these calls is given here. A value given as a limit tells only on which side of the number the result lay.

Assay [1] deals with Speckle-type POZ protein (Homo sapiens) (UniProt O43791). The assay is described as follows: Inhibition of SPOP signalling in human OS-RC2 cells assessed as effect of DUSP7 mRNA expression at 1 to 10 uM incubated for 12 hrs by qRT-PCR analysis. In kind it is cell-based. On the technique in general: Real-time PCR tracks product formation cycle by cycle.
Speckle-type POZ protein (Homo sapiens), sequence (O43791 whole entry): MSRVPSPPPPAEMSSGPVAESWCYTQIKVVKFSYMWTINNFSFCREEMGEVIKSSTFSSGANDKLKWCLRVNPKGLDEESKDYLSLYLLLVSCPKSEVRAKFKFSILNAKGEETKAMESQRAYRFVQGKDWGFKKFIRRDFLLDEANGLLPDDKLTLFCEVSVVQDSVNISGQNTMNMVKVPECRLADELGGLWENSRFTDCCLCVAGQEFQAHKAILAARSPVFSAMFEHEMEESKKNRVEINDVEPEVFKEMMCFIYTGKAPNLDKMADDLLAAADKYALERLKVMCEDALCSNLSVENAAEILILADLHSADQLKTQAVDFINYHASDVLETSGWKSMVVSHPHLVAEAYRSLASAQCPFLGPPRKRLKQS
In assay [2] the test system is Hs 766. Briefly: Cytotoxicity against human Hs766T cells assessed as reduction in cell viability incubated for 72 hrs by MTT assay. The note with it: Hs 766, 72 h. In kind it is cell-based. An outline of the steps:
(§1)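 Cells maintained in DMEM/10% FBS at 37 °C, 5% CO2. Cell proliferation quantified by MTT after 72 hr compound exposure, A490 read. Untreated cells = 100%. Mean ± SD, n = 3.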
(In general: Tetrazolium dyes change colour on reduction, which living cells bring about.)

Assay [3] deals with HK-2. Briefly: Cytotoxicity against human HK2 cells assessed as reduction in cell viability incubated for 72 hrs by MTT assay. In kind it is cell-based. The note with it: HK-2, 72 h.
In assay [4] the target is Speckle-type POZ protein (Homo sapiens) (UniProt O43791). Briefly: Inhibition of SPOP signalling in human A498 cells assessed as accumulation of DUSP7 incubated for 12 hrs by Western blot analysis. In kind it is cell-based. The procedure, abridged:
(§2)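 Cells exposed 12 hr to inhibitor at graded concentrations, RIPA lysates normalized by BCA. 12% SDS-PAGE, nitrocellulose transfer, milk block, primary antibody at 4 °C overnight, HRP secondary, ECL. GAPDH loading control.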

Assay [5] has as its target T1, Speckle-type POZ protein/PTEN (Homo sapiens) (UniProt P60484+O43791). Briefly: Inhibition of SPOP/PTEN interaction in human HEK293T cells assessed as reduction in SPOP level incubated for 12 hr by co-immunoprecipitation based Western blot analysis. In general terms: Immunoblotting shows a protein as a band on a membrane.
The target in assay [6] is Speckle-type POZ protein (Homo sapiens) (UniProt O43791). Briefly: Inhibition of SPOP signalling in human OS-RC2 cells assessed as effect of PTEN mRNA expression at 1 to 10 uM incubated for 12 hrs by qRT-PCR analysis. In kind it is cell-based.
For assay [7] the target is unchanged. The assay is described as follows: Inhibition of SPOP signalling in human A498 cells assessed as accumulation of PTEN incubated for 12 hrs by Western blot analysis. In kind it is cell-based. The procedure, abridged:
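Cells treated with SPOP inhibitor at different concentrations for 12 hr, lysed in RIPA, protein by BCA. Samples run on 12% SDS-PAGE, blotted to nitrocellulose, primary antibody overnight at 4 °C, HRP secondary, ECL detection. GAPDH loading control. Triplicate experiments.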

The target is the same in assay [8]. Briefly: Inhibition of SPOP in HEK293T cells assessed as reduction in cell viability incubated for 72 hrs by MTT assay. In kind it is cell-based.
Assay [9] has as its system U-251. The assay is described as follows: Cytotoxicity against human U251 cells assessed as reduction in cell viability incubated for 72 hrs by MTT assay. In kind it is cell-based. The note with it: U-251, 72 h. An outline of the steps:
as §1

In assay [10] the target is Speckle-type POZ protein (Homo sapiens) (UniProt O43791). The assay is described as follows: Inhibition of SPOP signalling in human A498 cells assessed as effect on total ERK level at 0.5 to 10 uM incubated for 12 hrs by Western blot analysis. In kind it is cell-based. The procedure, abridged: as §2
The target in assay [11] is T1, Speckle-type POZ protein/PTEN (Homo sapiens). The assay is described as follows: Inhibition of SPOP/PTEN interaction in human OS-RC2 cells assessed as increase in SPOP level at 1 to 50 uM incubated for 20 mins by DARTS based Western blot analysis. In kind it is cell-based. An outline of the steps:
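DARTS. Lysates of 1×10⁶ cells in TNC buffer, 120 μg per tube, incubated with compound at 0, 1, 5, 10 or 50 μM for 20 min at rt. Pronase digestion 10 min at rt (1:1000 for A498, 1:2000 for OS-RC-2), stopped with protease inhibitors, then SPOP western blot. Triplicate experiments.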

In assay [12] the test system is OS-RC-2. Briefly: Inhibition of colony formation in human OS-RC2 cells at 1 to 5 uM incubated for 12 days by crystal violet dye based assay. In kind it is functional, cell-based. An outline of the steps: (§3)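 Cells seeded at 1,000/well, grown 12 days at 37 °C, 5% CO2, medium renewed every 3 days. Fixed with 10% acetic acid/10% methanol for 15 min, stained with 1% crystal violet for 10 min.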

The target in assay [13] is Speckle-type POZ protein (Homo sapiens) (UniProt O43791). Briefly: Inhibition of SPOP signalling in human OS-RC2 cells assessed as effect on total AKT level at 0.5 to 15 uM incubated for 12 hrs by Western blot analysis. In kind it is cell-based. An outline of the steps:
as §2

Assay [14] has the same target. Briefly: Inhibition of SPOP signalling in human OS-RC2 cells assessed as reduction in ERK phosphorylation at 0.5 to 15 uM incubated for 12 hrs by Western blot analysis. In kind it is cell-based. An outline of the steps: as §2
Assay [15] relates to A498. Briefly: Inhibition of colony formation in human A498 cells at 1 to 5 uM incubated for 12 days by crystal violet dye based assay. In kind it is functional, cell-based. An outline of the steps:
as §3

For assay [16], the target named is Speckle-type POZ protein (Homo sapiens) (UniProt O43791). The assay is described as follows: Inhibition of SPOP signalling in human A498 cells assessed as effect on total AKT level at 0.5 to 10 uM incubated for 12 hrs by Western blot analysis. In kind it is cell-based. An outline of the steps: as §2

T1 sequence (O43791 whole entry, looked up): as the sequence (O43791 whole entry) above
T1 sequence (P60484 whole entry, looked up): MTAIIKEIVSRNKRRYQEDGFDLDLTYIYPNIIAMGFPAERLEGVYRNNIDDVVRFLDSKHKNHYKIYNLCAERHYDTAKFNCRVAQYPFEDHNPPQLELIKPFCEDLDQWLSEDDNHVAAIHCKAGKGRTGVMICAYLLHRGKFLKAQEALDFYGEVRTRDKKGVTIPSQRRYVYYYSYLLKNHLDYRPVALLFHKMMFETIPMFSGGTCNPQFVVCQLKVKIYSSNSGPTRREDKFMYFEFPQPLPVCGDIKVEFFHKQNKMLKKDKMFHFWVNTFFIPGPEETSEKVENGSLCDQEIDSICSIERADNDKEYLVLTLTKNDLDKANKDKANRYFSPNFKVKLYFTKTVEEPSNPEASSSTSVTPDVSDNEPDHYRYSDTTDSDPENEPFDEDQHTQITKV

A word on the IC50: it is the midpoint of a concentration-inhibition curve. On to `Cc1cccn2c(=O)c3cc(C(=O)NCCN4CCN(C)CC4)c(=N)n(CCc4cccs4)c3nc12`, for which the inhibition entry in assay [1], in [6], in assay [10], in [13] and in assay [16] was “inactive” in each case. Also, the IC50 in [2] is 14.5 µM; in [3], above 30 µM; in assay [9], 10.2 µM. Also, the inhibition entry in assay [4], in assay [5] and in assay [7] was “Dose-dependent effect” throughout. The inhibition result in assay [8], in assay [11], in assay [12], in [14] and in assay [15] was “Active” in each case.
